ChEMBL document CHEMBL4138150, “Quinoline derivatives bearing pyrazole moiety: Synthesis and biological evaluation as possible antibacterial and antifungal agents” (2018)
Converted amounts (≈) assume the structure as drawn.

Tests used:
[1] = tested on: Aspergillus clavatus; assay: Antimicrobial activity against Aspergillus clavatus RCMB 02593 assessed as diameter of zone inhibition at 5 mg/ml after 72 hrs by agar well diffusion assay; assay type: functional; conditions: RCMB 02593, 72 h, read-out: DIZ
Procedure, shortened: (§1)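 Fungi (1 x10^6 CFU/mL, 100 µL) were spread on Sabouraud dextrose agar. 10 mm wells were loaded with 100 µL of test solution at 5 mg/mL in DMSO, or amphotericin B standard at 1 mg/mL. A DMSO negative control was included. Plates were incubated 72 h at 28 °C. Inhibition zone diameter (mm) was recorded as the average of triplicate runs.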

[2] = tested on: Aspergillus clavatus; assay: Potency index, ratio of Amphotericin B IC50 to compound IC50 for Aspergillus clavatus RCMB 02593; assay type: functional
[3] = tested on: Aspergillus fumigatus; assay: Antimicrobial activity against Aspergillus fumigatus RCMB 02564 after 72 hrs by macro-tube dilution technique; assay type: functional; conditions: RCMB 02564, 72 h
Procedure, shortened: (§2)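 Twofold macro-tube dilution following NCCLS guidance, run in malt extract broth. 10 mg compound in 2.0 mL DMSO in tube 1 was serially diluted 1:1 through tube 14 into 1.0 mL broth; tube 15 was the control. Culture was suspended to turbidity in 5.0 mL broth, 0.2 mL was diluted into 40 mL, and 1.0 mL was added per tube. Incubation was 72 h at 30 °C. MIC was the lowest concentration with no growth.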

[4] = tested on: Staphylococcus aureus; assay: Antimicrobial activity against Staphylococcus aureus RCMB 010027 after overnight incubation by macro-tube dilution technique; assay type: functional
Procedure, shortened: (§3)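 Macro-tube twofold dilution following NCCLS guidance, run in nutrient broth. The first tube held 10 mg compound in 2.0 mL DMSO and was serially halved 1:1 into 1.0 mL broth through tube 14; tube 15 was the control. The inoculum was suspended to turbidity in 5.0 mL broth, 0.2 mL was diluted into 40 mL, and 1.0 mL was added per tube. Tubes were incubated overnight at 37 °C. MIC was the lowest concentration with no growth.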

[5] = tested on: Candida albicans; assay: Antimicrobial activity against Candida albicans RCMB 05035 after 72 hrs by macro-tube dilution technique; assay type: functional; conditions: RCMB 05035, 72 h; procedure, shortened: as §2
[6] = tested on: Proteus vulgaris; assay: Potency index, ratio of Gentamycin IC50 to compound IC50 for Proteus vulgaris RCMB 010085; assay type: functional
[7] = tested on: Shigella flexneri; assay: Antimicrobial activity against Shigella flexneri RCMB 0100542 after overnight incubation by macro-tube dilution technique; assay type: functional; procedure, shortened: as §3
[8] = tested on: Klebsiella pneumoniae; assay: Antimicrobial activity against Klebsiella pneumoniae RCMB 010093 after overnight incubation by macro-tube dilution technique; assay type: functional; procedure, shortened: as §3
[9] = tested on: Staphylococcus epidermidis; assay: Antimicrobial activity against Staphylococcus epidermidis RCMB 010024 assessed as diameter of zone inhibition at 5 mg/ml after 24 hrs by agar well diffusion assay; assay type: functional; conditions: RCMB 010024, 24 h, read-out: DIZ
Procedure, shortened: (§4)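 Agar well diffusion: 100 µL of 1 x10^8 CFU/mL bacteria was spread on nutrient agar. 10 mm wells received 100 µL of compound at 5 mg/mL in DMSO, or ampicillin or gentamycin standards at 1 mg/mL. DMSO served as negative control. Plates were incubated 24 h at 37 °C. Inhibition zone diameter (mm) was measured as the mean of triplicates.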

[10] = tested on: Staphylococcus aureus; assay: Antimicrobial activity against Staphylococcus aureus RCMB 010027 assessed as diameter of zone inhibition at 5 mg/ml after 24 hrs by agar well diffusion assay; assay type: functional; conditions: RCMB 010027, 24 h, read-out: DIZ; procedure, shortened: as §4
[11] = tested on: Proteus vulgaris; assay: Antimicrobial activity against Proteus vulgaris RCMB 010085 assessed as diameter of zone inhibition at 5 mg/ml after 24 hrs by agar well diffusion assay; assay type: functional; conditions: RCMB 010085, 24 h, read-out: DIZ; procedure, shortened: as §4
[12] = tested on: Aspergillus clavatus; assay: Antimicrobial activity against Aspergillus clavatus RCMB 02593 after 72 hrs by macro-tube dilution technique; assay type: functional; conditions: RCMB 02593, 72 h; procedure, shortened: as §2
[13] = tested on: Proteus vulgaris; assay: Antimicrobial activity against Proteus vulgaris RCMB 010085 after overnight incubation by macro-tube dilution technique; assay type: functional; procedure, shortened: as §3
[14] = tested on: Bacillus subtilis; assay: Antimicrobial activity against Bacillus subtilis RCMB 010063 after overnight incubation by macro-tube dilution technique; assay type: functional; procedure, shortened: as §3
[15] = tested on: Shigella flexneri; assay: Potency index, ratio of Gentamycin IC50 to compound IC50 for Shigella flexneri RCMB 0100542; assay type: functional
[16] = tested on: Aspergillus fumigatus; assay: Antimicrobial activity against Aspergillus fumigatus RCMB 02564 assessed as diameter of zone inhibition at 5 mg/ml after 72 hrs by agar well diffusion assay; assay type: functional; conditions: RCMB 02564, 72 h, read-out: DIZ; procedure, shortened: as §1
[17] = tested on: Shigella flexneri; assay: Antimicrobial activity against Shigella flexneri RCMB 0100542 assessed as diameter of zone inhibition at 5 mg/ml after 24 hrs by agar well diffusion assay; assay type: functional; conditions: RCMB 0100542, 24 h, read-out: DIZ; procedure, shortened: as §4
[18] = tested on: Staphylococcus epidermidis; assay: Antimicrobial activity against Staphylococcus epidermidis RCMB 010024 after overnight incubation by macro-tube dilution technique; assay type: functional; procedure, shortened: as §3
[19] = tested on: Klebsiella pneumoniae; assay: Antimicrobial activity against Klebsiella pneumoniae RCMB 010093 assessed as diameter of zone inhibition at 5 mg/ml after 24 hrs by agar well diffusion assay; assay type: functional; conditions: RCMB 010093, 24 h, read-out: DIZ; procedure, shortened: as §4
[20] = tested on: Candida albicans; assay: Antimicrobial activity against Candida albicans RCMB 05035 assessed as diameter of zone inhibition at 5 mg/ml after 72 hrs by agar well diffusion assay; assay type: functional; conditions: RCMB 05035, 72 h, read-out: DIZ; procedure, shortened: as §1
[21] = tested on: Candida albicans; assay: Potency index, ratio of Amphotericin B IC50 to compound IC50 for Candida albicans RCMB 05035; assay type: functional
[22] = tested on: Bacillus subtilis; assay: Antimicrobial activity against Bacillus subtilis RCMB 010063 assessed as diameter of zone inhibition at 5 mg/ml after 24 hrs by agar well diffusion assay; assay type: functional; conditions: RCMB 010063, 24 h, read-out: DIZ; procedure, shortened: as §4
[23] = tested on: Staphylococcus epidermidis; assay: Potency index, ratio of Amphotericin B IC50 to compound IC50 for Staphylococcus epidermidis RCMB 010024; assay type: functional
[24] = tested on: Proteus vulgaris; assay: Antimicrobial activity against Proteus vulgaris RCMB 010085 assessed as diameter of zone inhibition at 1 mg/ml after 24 hrs by agar well diffusion assay; assay type: functional, organism-based
Procedure, shortened: (§5)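 Agar well diffusion on nutrient agar spread with 100 µL of bacterial suspension at 1 x10^8 CFU/mL. Wells 10 mm wide were loaded with 100 µL of solution: test compounds at 5 mg/mL in DMSO, ampicillin or gentamycin standards at 1 mg/mL, DMSO negative control. Plates were incubated 24 h at 37 °C, and inhibition zone diameter (mm) was averaged over triplicates.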

[25] = tested on: Shigella flexneri; assay: Antimicrobial activity against Shigella flexneri RCMB 0100542 assessed as diameter of zone inhibition at 1 mg/ml after 24 hrs by agar well diffusion assay; assay type: functional, organism-based; procedure, shortened: as §5
[26] = tested on: Klebsiella pneumoniae; assay: Antimicrobial activity against Klebsiella pneumoniae RCMB 010093 assessed as diameter of zone inhibition at 1 mg/ml after 24 hrs by agar well diffusion assay; assay type: functional, organism-based; procedure, shortened: as §5
[27] = tested on: Staphylococcus aureus; assay: Antimicrobial activity against Staphylococcus aureus RCMB 010027 assessed as diameter of zone inhibition at 1 mg/ml after 24 hrs by agar well diffusion assay; assay type: functional; conditions: RCMB 010027, 24 h, read-out: DIZ
[28] = tested on: Bacillus subtilis; assay: Antimicrobial activity against Bacillus subtilis RCMB 010063 assessed as diameter of zone inhibition at 1 mg/ml after 24 hrs by agar well diffusion assay; assay type: functional; conditions: RCMB 010063, 24 h, read-out: DIZ
[29] = tested on: Staphylococcus epidermidis; assay: Antimicrobial activity against Staphylococcus epidermidis RCMB 010024 assessed as diameter of zone inhibition at 1 mg/ml after 24 hrs by agar well diffusion assay; assay type: functional; conditions: RCMB 010024, 24 h, read-out: DIZ
[30] = tested on: Aspergillus clavatus; assay: Antimicrobial activity against Aspergillus clavatus RCMB 02593 assessed as diameter of zone inhibition at 1 mg/ml after 72 hrs by agar well diffusion assay; assay type: functional; conditions: RCMB 02593, 72 h, read-out: DIZ
[31] = tested on: Aspergillus fumigatus; assay: Antimicrobial activity against Aspergillus fumigatus RCMB 02564 assessed as diameter of zone inhibition at 1 mg/ml after 72 hrs by agar well diffusion assay; assay type: functional; conditions: RCMB 02564, 72 h, read-out: DIZ
[32] = tested on: Candida albicans; assay: Antimicrobial activity against Candida albicans RCMB 05035 assessed as diameter of zone inhibition at 1 mg/ml after 72 hrs by agar well diffusion assay; assay type: functional; conditions: RCMB 05035, 72 h, read-out: DIZ

Compound | zone of inhibition at 5000 µg/mL [1] | MIC [3] | MIC [4] | MIC [5] | MIC [7] | MIC [8] | zone of inhibition at 5000 µg/mL [9] | zone of inhibition at 5000 µg/mL [10] | zone of inhibition at 5000 µg/mL [11] | MIC [12] | MIC [13] | MIC [14] | zone of inhibition at 5000 µg/mL [16] | zone of inhibition at 5000 µg/mL [17] | MIC [18] | zone of inhibition at 5000 µg/mL [19] | zone of inhibition at 5000 µg/mL [20] | zone of inhibition at 5000 µg/mL [22] | other results
N#Cc1c(-c2ccc(Cl)cc2Cl)nn(-c2ccc3ccccc3n2)c1N | 22.3 mm | 0.98 µg/mL (≈ 2.58 µM) | 0.49 µg/mL (≈ 1.29 µM) | 0.12 µg/mL (≈ 0.316 µM) | 0.12 µg/mL (≈ 0.316 µM) | 0.49 µg/mL (≈ 1.29 µM) | 22.3 mm | 21.6 mm | 20.6 mm | 0.49 µg/mL (≈ 1.29 µM) | 0.98 µg/mL (≈ 2.58 µM) | 0.12 µg/mL (≈ 0.316 µM) | 20.9 mm | 23.2 mm | 0.49 µg/mL (≈ 1.29 µM) | 21.6 mm | 24.8 mm | 25.8 mm | Ratio [2]: 4; Ratio [6]: 2; Ratio [15]: 4; Ratio [21]: 4
COc1ccc(C2CC(c3ccc(Oc4ccc5ccccc5n4)cc3)=NN2c2ccccc2)cc1 (centres undefined) | 22.9 mm | 1.95 µg/mL (≈ 4.14 µM) | 0.24 µg/mL (≈ 0.509 µM) | 0.48 µg/mL (≈ 1.02 µM) | 0.48 µg/mL (≈ 1.02 µM) | 3.9 µg/mL (≈ 8.27 µM) | 26.2 mm | 29 mm | 24.5 mm | 3.9 µg/mL (≈ 8.27 µM) | 9.9 µg/mL (≈ 21 µM) | 0.06 µg/mL (≈ 0.127 µM) | 23.5 mm | 23.3 mm | 0.24 µg/mL (≈ 0.509 µM) | 26.1 mm | 23.5 mm | 28.7 mm | Ratio [23]: 2
GENTAMICIN |  |  |  |  | 0.48 µg/mL | 0.24 µg/mL |  |  |  |  | 1.95 µg/mL |  |  |  |  |  |  |  | inhibition zone (IZ) [24]: 23.4 mm; inhibition zone (IZ) [25]: 24.8 mm; inhibition zone (IZ) [26]: 26.3 mm
CC1(C)S[C@@H]2[C@H](NC(=O)[C@H](N)c3ccccc3)C(=O)N2[C@H]1C(=O)O [AMPICILLIN] |  |  | 0.06 µg/mL (≈ 0.172 µM) |  |  |  |  |  |  |  |  | 0.007 µg/mL (≈ 0.02 µM) |  |  | 0.48 µg/mL (≈ 1.37 µM) |  |  |  | zone of inhibition at 1000 µg/mL [27]: 28.9 mm; zone of inhibition at 1000 µg/mL [28]: 34.6 mm; zone of inhibition at 1000 µg/mL [29]: 25.4 mm
C[C@@H]1[C@H](O)[C@@H](C)/C=C/C=C/C=C/C=C/C=C/C=C/C=C/[C@H](O[C@@H]2O[C@H](C)[C@@H](O)[C@H](N)[C@@H]2O)C[C@@H]2O[C@](O)(C[C@@H](O)C[C@@H](O)[C@H](O)CC[C@@H](O)C[C@@H](O)CC(=O)O[C@H]1C)C[C@H](O)[C@H]2C(=O)O [AMPHOTERICIN B] |  | 0.97 µg/mL (≈ 1.05 µM) |  | 0.48 µg/mL (≈ 0.519 µM) |  |  |  |  |  | 1.95 µg/mL (≈ 2.11 µM) |  |  |  |  |  |  |  |  | zone of inhibition at 1000 µg/mL [30]: 21.9 mm; zone of inhibition at 1000 µg/mL [31]: 23.7 mm; zone of inhibition at 1000 µg/mL [32]: 26.4 mm
